In ChEMBL document CHEMBL1667761, “3-benzylamino-β-carboline derivatives induce apoptosis through G2/M arrest in human carcinoma cells HeLa S-3” (Eur J Med Chem, 2011):
Active and inactive are the calls of the source. The rule behind the calls is not given here.

Columns and labels:
[1] = Antitumor activity against human HeLaS3 cells after 24 to 72 hrs by MTT assay; type: functional, cell-based, HeLa S3
How it was run: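 HeLa S-3 cells (MEM, 10% FBS, HEPES, NEAA, 2 mM L-glutamine, 5% CO2, 37 °C) seeded at 2 × 10⁴ cells/ml and cultured 3 h before exposure for 24–72 h at 37 °C. MTT (2 mg/ml) added for 4 h at 37 °C, formazan dissolved in DMSO, A540 read. Viability is expressed as % of control. IC50 is the concentration giving 50% growth inhibition, mean ± S.D. of four independent experiments run in triplicate.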

[2] = Cell cycle arrest in human HeLaS3 cells assessed as accumulation at G2/M phase at 1 uM after 12 hrs by flow cytometry; type: functional, cell-based; details: HeLa S3
How it was run: (§1)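 HeLa S-3 cells exposed for 6, 12 or 24 h. Cells washed twice in ice-cold PBS, fixed in ice-cold 70% ethanol, and resuspended with 0.1 mg/ml RNase. Stained with […] PI and analysed by flow cytometry. Phase distribution (sub-G1, G1, S, G2/M) is reported as percentage of cells. Controls were untreated.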

[3] = Cell cycle arrest in human HeLaS3 cells assessed as accumulation at sub-G1 phase at 1 uM after 12 hrs by flow cytometry; type: functional, cell-based; details: HeLa S3; how it was run: as §1
[4] = Cell cycle arrest in human HeLaS3 cells assessed as accumulation at sub-G1 phase at 1 uM after 24 hrs by flow cytometry; type: functional, cell-based; details: HeLa S3; how it was run: as §1
[5] = Cell cycle arrest in human HeLaS3 cells assessed as accumulation at G1 phase at 1 uM after 24 hrs by flow cytometry; type: functional, cell-based; details: HeLa S3; how it was run: as §1
[6] = Cell cycle arrest in human HeLaS3 cells assessed as accumulation at sub-G1 phase at 1 uM after 6 hrs by flow cytometry; type: functional, cell-based; details: HeLa S3; how it was run: as §1
HeLa S3 [7] = experiment: Induction of apoptosis in human HeLaS3 cells assessed as appearance of fragmented nuclei at 5 times IC50 after 48 hrs by Hoechst staining; type: functional, cell-based
How it was run: (§2)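 Stained with Hoechst 33342 (1 µg/ml) for 40 min at 37 °C. Nuclei were examined by confocal laser microscopy, and apoptosis was scored from chromatin condensation and fragmented nuclei.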

[8] = Cell cycle arrest in human HeLaS3 cells assessed as accumulation at G1 phase at 1 uM after 6 hrs by flow cytometry; type: functional, cell-based; details: HeLa S3; how it was run: as §1
[9] = Cell cycle arrest in human HeLaS3 cells assessed as accumulation at sub-G1 phase at 5 uM after 6 hrs by flow cytometry; type: functional, cell-based; details: HeLa S3; how it was run: as §1
[10] = Cell cycle arrest in human HeLaS3 cells assessed as accumulation at G1 phase at 5 uM after 12 hrs by flow cytometry; type: functional, cell-based; details: HeLa S3; how it was run: as §1
[11] = Cell cycle arrest in human HeLaS3 cells assessed as accumulation at G2/M phase at 5 uM after 24 hrs by flow cytometry; type: functional, cell-based; details: HeLa S3; how it was run: as §1
[12] = Cell cycle arrest in human HeLaS3 cells assessed as accumulation at S phase at 5 uM after 24 hrs by flow cytometry; type: functional, cell-based; details: HeLa S3; how it was run: as §1
HeLa S3 [13] = experiment: Induction of apoptosis in human HeLaS3 cells assessed as DNA fragmentation after 24 hrs by agarose gel electrophoresis; type: functional, cell-based
How it was run: (§3)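 HeLa S-3 cells exposed for 12–48 h, then pellets lysed in 0.6% sarcosine, 20 mM Tris-HCl pH 7.4, 20 mM EDTA. Lysate treated with RNase A for 2 h at 50 °C, then proteinase K overnight at 50 °C. DNA extracted with phenol/chloroform, run on 2% agarose in TAE at 50 V, stained with ethidium bromide, and visualised under UV.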

[14] = Cell cycle arrest in human HeLaS3 cells assessed as accumulation at sub-G1 phase at 5 uM after 24 hrs by flow cytometry; type: functional, cell-based; details: HeLa S3; how it was run: as §1
[15] = Cell cycle arrest in human HeLaS3 cells assessed as accumulation at G2/M phase at 1 uM after 6 hrs by flow cytometry; type: functional, cell-based; details: HeLa S3; how it was run: as §1
[16] = Cell cycle arrest in human HeLaS3 cells assessed as accumulation at G1 phase at 5 uM after 24 hrs by flow cytometry; type: functional, cell-based; details: HeLa S3; how it was run: as §1
[17] = Cell cycle arrest in human HeLaS3 cells assessed as accumulation at S phase at 5 uM after 12 hrs by flow cytometry; type: functional, cell-based; details: HeLa S3; how it was run: as §1
[18] = Cell cycle arrest in human HeLaS3 cells assessed as accumulation at S phase at 5 uM after 6 hrs by flow cytometry; type: functional, cell-based; details: HeLa S3; how it was run: as §1
[19] = Cell cycle arrest in human HeLaS3 cells assessed as accumulation at G2/M phase at 5 uM after 12 hrs by flow cytometry; type: functional, cell-based; details: HeLa S3; how it was run: as §1
[20] = Cell cycle arrest in human HeLaS3 cells assessed as increase in cdc2 protein level at 5 times IC50 by Western blot method; type: functional, cell-based; details: HeLa S3
How it was run: (§4)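 HeLa S-3 cells treated for 24 h at 5-fold the IC50, alongside non-treated controls. Cells lysed in RIPA buffer (pH 8.0) with protease inhibitors and the whole-cell extract separated by SDS-PAGE, then transferred to PVDF. Blots blocked in 5% skim milk/TTBS and probed with anti-cdc2, cdk2 or cleaved caspase-3 antibodies (1:1000). β-actin (1:5000) served as loading control. Detection by HRP secondary antibody and ECL.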

HeLa S3 [21] = experiment: Induction of apoptosis in human HeLaS3 cells assessed as cleaved caspase-3 at 5 times IC50 by Western blot method; type: functional, cell-based; how it was run: as §4
[22] = Cell cycle arrest in human HeLaS3 cells assessed as accumulation at S phase at 1 uM after 6 hrs by flow cytometry; type: functional, cell-based; details: HeLa S3; how it was run: as §1
[23] = Cell cycle arrest in human HeLaS3 cells assessed as accumulation at G2/M phase at 5 uM after 6 hrs by flow cytometry; type: functional, cell-based; details: HeLa S3; how it was run: as §1
[24] = Cell cycle arrest in human HeLaS3 cells assessed as accumulation at sub-G1 phase at 5 uM after 12 hrs by flow cytometry; type: functional, cell-based; details: HeLa S3; how it was run: as §1
[25] = Cell cycle arrest in human HeLaS3 cells assessed as accumulation at S phase at 1 uM after 12 hrs by flow cytometry; type: functional, cell-based; details: HeLa S3; how it was run: as §1
[26] = Cell cycle arrest in human HeLaS3 cells assessed as accumulation at S phase at 1 uM after 24 hrs by flow cytometry; type: functional, cell-based; details: HeLa S3; how it was run: as §1
[27] = Cell cycle arrest in human HeLaS3 cells assessed as accumulation at G1 phase at 1 uM after 12 hrs by flow cytometry; type: functional, cell-based; details: HeLa S3; how it was run: as §1
[28] = Cell cycle arrest in human HeLaS3 cells assessed as effect on cdk2 protein level at 5 times IC50 by Western blot method; type: functional, cell-based; details: HeLa S3; how it was run: as §4
HeLa S3 [29] = experiment: Induction of apoptosis in human HeLaS3 cells assessed as appearance of fragmented nuclei at 10 times IC50 after 48 hrs by Hoechst staining; type: functional, cell-based; how it was run: as §2
[30] = Cell cycle arrest in human HeLaS3 cells assessed as accumulation at G2/M phase at 1 uM after 24 hrs by flow cytometry; type: functional, cell-based; details: HeLa S3; how it was run: as §1
[31] = Cell cycle arrest in human HeLaS3 cells assessed as accumulation at G1 phase at 5 uM after 6 hrs by flow cytometry; type: functional, cell-based; details: HeLa S3; how it was run: as §1
HeLa S3 [32] = experiment: Induction of apoptosis in human HeLaS3 cells assessed as DNA fragmentation after 48 hrs by agarose gel electrophoresis; type: functional, cell-based; how it was run: as §3

## C[n+]1cc2[nH]c3ccccc3c2cc1NCc1ccccc1 [listing 1 of 4 here]
[1]; hela s3
  IC50: 0.54 µM

## CCNc1cc2c3ccccc3nc-2c[nH]1
[1]; Homo sapiens, HeLa S3
  IC50: 19 µM

## COC(=O)c1cccc(CNc2cc3c(cn2)[nH]c2ccccc23)c1
[1]; Homo sapiens, HeLa S3
  IC50: 17 µM

## Oc1cccc(CNc2cc3c(cn2)[nH]c2ccccc23)c1
[2]
  Activity: 31.3%
[3]
  Activity: 9.5%
[4]
  Activity: 7.5%
[5]
  Activity: 58.5%
[6]
  Activity: 8.2%
HeLa S3 [7]
  Activity: Active
[8]
  Activity: 36.2%
[9]
  Activity: 3.5%
[10]
  Activity: 7.2%
[11]
  Activity: 53.3%
[12]
  Activity: 6.8%
HeLa S3 [13]
  Activity: Active
[14]
  Activity: 21.3%
[15]
  Activity: 36.3%
[16]
  Activity: 15.8%
[17]
  Activity: 8.9%
[18]
  Activity: 14.1%
[19]
  Activity: 76.7%
[20]
  Activity: Active
HeLa S3 [21]
  Activity: Active
[22]
  Activity: 20%
[23]
  Activity: 52.9%
[24]
  Activity: 5.9%
[1]; Homo sapiens, HeLa S3
  IC50: 0.92 µM
[25]
  Activity: 10.7%
[26]
  Activity: 17.4%
[27]
  Activity: 48.8%
[28]
  Activity: inactive
HeLa S3 [29]
  Activity: Active
[30]
  Activity: 17.1%
[31]
  Activity: 27.3%

## C[n+]1cc2[nH]c3ccccc3c2cc1NCc1ccccc1 [listing 2 of 4 here]
[1]; hela s3
  IC50: 99 µM

## COC(=O)c1ccc(CNc2cc3c(cn2)[nH]c2ccccc23)cc1
[1]; Homo sapiens, HeLa S3
  IC50: 45 µM

## C[n+]1cc2[nH]c3ccccc3c2cc1NCc1ccccc1 [listing 3 of 4 here]
[2]
  Activity: 73.5%
[3]
  Activity: 10.3%
[4]
  Activity: 34.6%
[5]
  Activity: 38.4%
[6]
  Activity: 4.7%
HeLa S3 [7]
  Activity: Active
[8]
  Activity: 31.5%
[9]
  Activity: 2.8%
[10]
  Activity: 6.1%
[11]
  Activity: 82.3%
[12]
  Activity: 3.6%
HeLa S3 [13]
  Activity: inactive
[14]
  Activity: 6.9%
[15]
  Activity: 46.1%
[16]
  Activity: 4.4%
[17]
  Activity: 10%
[18]
  Activity: 13.8%
[19]
  Activity: 78.5%
[20]
  Activity: Active
HeLa S3 [21]
  Activity: Active
[22]
  Activity: 21.9%
[23]
  Activity: 50.5%
[24]
  Activity: 3.2%
HeLa S3 [32]
  Activity: Active
[25]
  Activity: 8.7%
[26]
  Activity: 13.6%
[27]
  Activity: 7.8%
[28]
  Activity: inactive
HeLa S3 [29]
  Activity: Active
[30]
  Activity: 13.8%
[31]
  Activity: 29.7%

## c1ccc2c(c1)[nH]c1cnccc12 [NORHARMANE]
[1]; Homo sapiens, HeLa S3
  IC50: > 100 µM

## CC(C)(C)OC(=O)NCCOc1cccc(CNc2cc3c(cn2)[nH]c2ccccc23)c1
[1]; Homo sapiens, HeLa S3
  IC50: 16 µM

## CC(C)(C)OC(=O)NCCOc1ccc(CNc2cc3c(cn2)[nH]c2ccccc23)cc1
[1]; Homo sapiens, HeLa S3
  IC50: 42 µM

## CNc1cc2c(cn1)[nH]c1ccccc12
[1]; Homo sapiens, HeLa S3
  IC50: 101 µM

## C[n+]1cc2[nH]c3ccccc3c2cc1NCc1ccccc1 [listing 4 of 4 here]
[1]; hela s3
  IC50: 9.9 µM

## c1ccc(CCNc2cc3c(cn2)[nH]c2ccccc23)cc1
[1]; Homo sapiens, HeLa S3
  IC50: 22 µM

## CC(C)(C)CNc1cc2c(cn1)[nH]c1ccccc12
[1]; Homo sapiens, HeLa S3
  IC50: 17 µM

## c1ccc(CNc2cc3c(cn2)[nH]c2ccccc23)cc1
[2]
  Activity: 84.3%
[3]
  Activity: 3.7%
[4]
  Activity: 3.7%
[5]
  Activity: 1.1%
[6]
  Activity: 3.8%
HeLa S3 [7]
  Activity: Active
[8]
  Activity: 31.5%
[9]
  Activity: 3.3%
[10]
  Activity: 13.8%
[11]
  Activity: 80.5%
[12]
  Activity: 3.9%
HeLa S3 [13]
  Activity: Active
[14]
  Activity: 8.3%
[15]
  Activity: 46.1%
[16]
  Activity: 4.9%
[17]
  Activity: 12.5%
[18]
  Activity: 12.2%
[19]
  Activity: 68.1%
[20]
  Activity: Active
HeLa S3 [21]
  Activity: Active
[22]
  Activity: 19%
[23]
  Activity: 47.3%
[24]
  Activity: 3%
[1]; Homo sapiens, HeLa S3
  IC50: 0.12 µM
[25]
  Activity: 9.4%
[26]
  Activity: 2.6%
[27]
  Activity: 2.9%
[28]
  Activity: inactive
HeLa S3 [29]
  Activity: Active
[30]
  Activity: 92.2%
[31]
  Activity: 34%

## CC(C)CNc1cc2c(cn1)[nH]c1ccccc12
[1]; Homo sapiens, HeLa S3
  IC50: 13 µM

## c1ccc(CCCNc2cc3c(cn2)[nH]c2ccccc23)cc1
[1]; Homo sapiens, HeLa S3
  IC50: 21 µM
